Reference: ChEMBL document CHEMBL4368914, “Tricyclic Indazoles-A Novel Class of Selective Estrogen Receptor Degrader Antagonists” (J Med Chem, 2019)

Tests used:
[1] = target: T1, Estrogen receptor (Homo sapiens, UniProt P03372); assay: Induction of ERalpha degradation in human MCF7 cells after 18 to 24 hrs by in multiplexed cell assay; type: cell-based
T1 sequence (P03372 whole entry): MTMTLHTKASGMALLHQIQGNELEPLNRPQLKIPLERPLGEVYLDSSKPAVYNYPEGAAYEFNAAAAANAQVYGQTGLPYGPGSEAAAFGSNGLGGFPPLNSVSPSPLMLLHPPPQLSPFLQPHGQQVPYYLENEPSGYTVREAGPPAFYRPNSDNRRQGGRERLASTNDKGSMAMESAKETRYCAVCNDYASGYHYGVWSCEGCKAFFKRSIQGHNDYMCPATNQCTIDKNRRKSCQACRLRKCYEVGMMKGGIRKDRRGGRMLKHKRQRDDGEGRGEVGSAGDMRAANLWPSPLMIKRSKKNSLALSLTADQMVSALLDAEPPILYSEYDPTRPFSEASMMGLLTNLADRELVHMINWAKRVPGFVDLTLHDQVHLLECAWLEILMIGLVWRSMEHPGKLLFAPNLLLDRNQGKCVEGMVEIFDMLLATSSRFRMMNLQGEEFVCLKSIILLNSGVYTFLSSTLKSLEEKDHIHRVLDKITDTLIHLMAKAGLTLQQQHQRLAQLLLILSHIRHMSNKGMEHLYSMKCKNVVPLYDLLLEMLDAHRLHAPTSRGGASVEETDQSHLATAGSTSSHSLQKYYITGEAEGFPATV
Outline: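 MCF-7 cells were kept at 37 °C, 5% CO₂ in phenol red-free RPMI1640 with 5% charcoal-stripped FCS and 2 mmol/L glutamine. Compounds came from 10 mmol/L DMSO stocks.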

[2] = Fraction unbound in Alderley Park Han Wistar rat plasma by equilibrium dialysis; type: ADME, cell-free
Outline: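 Equilibrium dialysis from DMSO stock in 10% plasma, either Alderley Park Han Wistar rat plasma or human plasma.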

[3] = Intrinsic clearance in rat hepatocytes assessed per million cells; type: ADME, cell-based, Hepatocyte; conditions: read-out: CLH
Outline: (§1)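 Rate of metabolism (µl/min/10⁶ cells) measured from DMSO stock in isolated hepatocytes diluted to 1x10⁶ cells/mL.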

[4] = Apparent permeability in human Caco2 cells at 10 uM; type: ADME, cell-based; conditions: Caco-2
Outline: (§2)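 Compound at 10 μM incubated on cultured Caco-2 or MDCK cells. Permeability was measured apical-to-basolateral and basolateral-to-apical, and efflux ratio was taken as (B to A)/(A to B).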

[5] = Efflux ratio of apparent permeability in human Caco2 cells at 10 uM; type: ADME, cell-based; conditions: Caco-2; outline: as §2
[6] = Efflux ratio of apparent permeability in MDCK cells at 10 uM; type: ADME, cell-based, Canis lupus familiaris; conditions: dog; outline: as §2
[7] = Clearance in rat at 0.5 mg/kg, iv or 1 mg/kg, po; type: ADME, organism-based; conditions: in vivo
Outline: (§3)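 Single IV dose of 0.5 mg/kg and oral dose of 1 mg/kg in rat and dog. Both routes were formulated in 5% DMSO:95% hydroxypropyl β-cyclodextrin (30% w/v), at 1 mL/kg IV and 4 mL/kg PO.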

[8] = Clearance in dog at 0.5 mg/kg, iv or 1 mg/kg, po; type: ADME, organism-based, Canis lupus familiaris; conditions: in vivo; outline: as §3
[9] = Half life in rat at 0.5 mg/kg, iv or 1 mg/kg, po; type: ADME, organism-based; conditions: in vivo; outline: as §3
[10] = Half life in dog at 0.5 mg/kg, iv or 1 mg/kg, po; type: ADME, organism-based, Canis lupus familiaris; conditions: in vivo; outline: as §3
[11] = Oral bioavailability in rat at 1 mg/kg; type: ADME, organism-based; conditions: in vivo; outline: as §3
[12] = target: T1, Estrogen receptor; assay: Induction of ERalpha degradation in human MCF7 cells assessed as reduction in ERalpha protein expression after 5 hrs by formaldehyde-staining based assay; type: cell-based
[13] = target: T1, Estrogen receptor; assay: Agonist activity at ERalpha in human MCF7 cells assessed as effect on PR protein expression after 5 hrs by formaldehyde-staining based assay; type: cell-based
[14] = target: T1, Estrogen receptor; assay: Antagonist activity at ERalpha in human MCF7 cells assessed as inhibition of estradiol-driven PR response by microplate cytometry; type: cell-based
[15] = tested on: Mus musculus; assay: In vivo antagonist activity at ERalpha in tumor of human MCF7 cells xenografted in po dosed SCID CB17 mouse assessed as reduction in PR levels administered once daily for 3 days measured after 24 hrs post last dose by Western blot analysis; type: functional, organism-based
Outline: (§4)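 Male SCID mice carried a 0.5 mg/21 day s.c. estrogen pellet, with 5x10^6 MCF-7 cells implanted s.c. in the hind flank 24 h later. Groups of 5 were randomised at 0.5–0.8 cm³ and gavaged once daily for 3 d in PEG400/Captisol/water vehicle at 10 ml/kg. Tumours were taken 24 h post-dose, and PR was read by Western blot normalized to vinculin.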

[16] = tested on: Mus musculus; assay: In vivo antagonist activity at ERalpha in tumor of human MCF7 cells xenografted in SCID CB17 mouse assessed as reduction in normalized PR levels at 5 mg/kg, po administered once daily for 3 days measured after 24 hrs post last dose by Western blot analysis relative to control; type: functional; parameters: scale not given: the % may be the effect or the level left; outline: as §4
[17] = tested on: Mus musculus; assay: In vivo antagonist activity at ERalpha in tumor of human MCF7 cells xenografted in SCID CB17 mouse assessed as reduction in normalized PR levels at 50 mg/kg, po administered once daily for 3 days measured after 24 hrs post last dose by Western blot analysis relative to control; type: functional; parameters: scale not given: the % may be the effect or the level left; outline: as §4
[18] = target: Cytochrome P450 2C9 (Homo sapiens, UniProt P11712); assay: Inhibition of CYP2C9 in human liver microsomes; type: ADME
Outline: (§5)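 High-throughput human liver microsome assay across a panel of five CYP isoforms, giving IC50.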

[19] = target: T2, Cytochrome P450 1A2 (Homo sapiens, UniProt P05177); assay: Inhibition of CYP1A2 in human liver microsomes; type: ADME; outline: as §5
T2 sequence (P05177 whole entry): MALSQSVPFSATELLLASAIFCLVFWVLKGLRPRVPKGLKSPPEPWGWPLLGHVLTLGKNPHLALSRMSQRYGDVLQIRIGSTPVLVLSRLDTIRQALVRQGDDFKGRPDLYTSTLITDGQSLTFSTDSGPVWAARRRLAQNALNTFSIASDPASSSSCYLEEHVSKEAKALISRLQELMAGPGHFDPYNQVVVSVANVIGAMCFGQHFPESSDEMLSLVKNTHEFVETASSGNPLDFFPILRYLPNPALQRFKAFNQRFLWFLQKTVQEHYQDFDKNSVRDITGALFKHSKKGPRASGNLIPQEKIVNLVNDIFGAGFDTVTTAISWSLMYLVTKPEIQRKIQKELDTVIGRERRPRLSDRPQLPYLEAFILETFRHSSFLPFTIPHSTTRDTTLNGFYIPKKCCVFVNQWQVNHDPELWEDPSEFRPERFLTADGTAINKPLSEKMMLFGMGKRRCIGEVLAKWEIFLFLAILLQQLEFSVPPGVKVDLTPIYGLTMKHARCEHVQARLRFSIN

[20] = target: Cytochrome P450 2C19 (Homo sapiens, UniProt P33261); assay: Inhibition of CYP2C19 in human liver microsomes; type: ADME; outline: as §5
[21] = Stability in pH 1 deuterated buffer assessed as compound remaining after 8 days by 1H NMR spectroscopy; type: physicochemical; conditions: pH 4 deuterated buffer, in the assay text read “pH 4” for “pH 1”, read-out: Stability
Outline: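 Compound diluted from a 25 mM DMSO-d6 stock to a final 1 mM in each deuterated buffer. Followed by ¹H NMR (500 MHz, water suppression, 64 scans) and LC-MS at 0, 24, 72 and 192 h (8 days).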

[22] = Intrinsic clearance in dog hepatocytes assessed per million cells; type: ADME, cell-based, Canis lupus familiaris, Hepatocyte; conditions: read-out: CLH; outline: as §1

Cytochrome P450 2C9, sequence (P11712 whole entry, canonical isoform): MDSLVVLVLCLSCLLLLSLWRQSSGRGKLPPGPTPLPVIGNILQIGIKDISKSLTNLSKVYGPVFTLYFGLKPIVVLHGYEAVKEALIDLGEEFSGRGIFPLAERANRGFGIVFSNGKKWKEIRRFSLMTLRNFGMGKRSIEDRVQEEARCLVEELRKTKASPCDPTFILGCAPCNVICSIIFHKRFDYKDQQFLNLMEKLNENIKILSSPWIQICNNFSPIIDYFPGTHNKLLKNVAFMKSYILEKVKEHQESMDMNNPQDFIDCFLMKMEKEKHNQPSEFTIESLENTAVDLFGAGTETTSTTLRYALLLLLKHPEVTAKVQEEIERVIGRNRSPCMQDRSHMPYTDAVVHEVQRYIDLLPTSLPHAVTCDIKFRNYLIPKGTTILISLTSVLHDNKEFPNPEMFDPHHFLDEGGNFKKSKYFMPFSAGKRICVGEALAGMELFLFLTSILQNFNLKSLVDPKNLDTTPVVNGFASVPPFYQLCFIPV
Cytochrome P450 2C19, sequence (P33261 whole entry): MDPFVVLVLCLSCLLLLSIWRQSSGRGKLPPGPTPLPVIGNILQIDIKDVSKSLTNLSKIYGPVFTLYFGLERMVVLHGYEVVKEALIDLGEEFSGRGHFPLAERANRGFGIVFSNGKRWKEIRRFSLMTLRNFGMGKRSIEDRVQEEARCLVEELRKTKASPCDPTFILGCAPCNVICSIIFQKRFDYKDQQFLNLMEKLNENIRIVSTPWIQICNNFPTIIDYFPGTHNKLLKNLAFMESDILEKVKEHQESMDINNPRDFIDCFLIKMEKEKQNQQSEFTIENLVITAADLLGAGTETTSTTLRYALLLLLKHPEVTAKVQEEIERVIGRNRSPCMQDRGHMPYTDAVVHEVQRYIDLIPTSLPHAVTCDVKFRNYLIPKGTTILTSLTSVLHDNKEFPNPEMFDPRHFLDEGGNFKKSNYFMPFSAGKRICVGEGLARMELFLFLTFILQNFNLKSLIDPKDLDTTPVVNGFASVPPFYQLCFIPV

IC50 [1]: 0.251 nM
fraction unbound [2]: 0.0083
hepatocyte CLint [3]: 26 µL/min/1e6 cells
Papp at 10 µM [4]: 6.9 ×10⁻⁶ cm/s
efflux ratio at 10 µM [5]: 1.4
efflux ratio at 10 µM [6]: 0.6
clearance [7]: 23 mL/min/kg
clearance [8]: 5.9 mL/min/kg
half-life [9]: 72 min
half-life [10]: 366 min
bioavailability [11]: 31%
IC50 [12]: 0.251 nM
IC50 [13]: > 3.16 µM
IC50 [14]: 1 nM
IC50 [18]: 2500 nM
IC50 [19]: > 30 µM
IC50 [20]: > 30 µM
remaining at 192 h [21]: 58%
hepatocyte CLint [22]: 17 µL/min/1e6 cells
SMILES: C[C@@H]1Cc2c(ccc3[nH]ncc23)[C@@H](c2c(F)cc(/C=C/C(=O)O)cc2F)N1CC(C)(C)F
Activity [15]: Dose-dependent effect
Activity [16]: 74%
Activity [17]: 93%
